Screening data from PubChem BioAssay.
OX1R antag-1: antagonists of human orexin 1 receptor; O43613; CHO/OX1R cells, Fluo-8 calcium fluorescence, orexin A; inhibition, % at 5 µM; 330,000 compounds, 0.43% hits; AID 434989;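 active = inhibition above its plate's threshold, mean inhibition of all tested compounds on the plate plus 3 SD, cut at about 37% in these data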;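 also: 0% = orexin A challenge wells and 100% = SB-334867-A antagonist wells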
Target sequence (O43613 whole entry, looked up): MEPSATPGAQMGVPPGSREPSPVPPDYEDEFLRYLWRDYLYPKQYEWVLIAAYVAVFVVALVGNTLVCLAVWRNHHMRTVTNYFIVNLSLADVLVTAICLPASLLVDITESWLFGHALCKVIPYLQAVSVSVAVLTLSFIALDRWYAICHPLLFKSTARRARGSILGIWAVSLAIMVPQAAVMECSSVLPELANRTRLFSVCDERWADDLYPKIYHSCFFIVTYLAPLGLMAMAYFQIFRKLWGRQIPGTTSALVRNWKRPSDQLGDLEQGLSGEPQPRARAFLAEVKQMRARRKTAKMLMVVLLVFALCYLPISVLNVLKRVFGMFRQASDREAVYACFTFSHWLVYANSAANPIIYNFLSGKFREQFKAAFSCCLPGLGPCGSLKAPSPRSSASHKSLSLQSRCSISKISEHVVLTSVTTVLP
CHO parental Ca: counter-screen: ATP calcium response change in parental CHO cells. 330,000 compounds, 0.63% hits. parental CHO-K1, ATP-induced calcium, Fluo-8 fluorescence. inhibition, % at 5.6 µM;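 active = inhibition above that plate's mean sample inhibition plus 3 SD, cut at about 26% in these data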;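 also: 0% = ATP-challenged DMSO wells and 100% = DMSO wells without ATP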
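Material: Parental CHO cells | Reagent: ATP | Compound dosing: Single nominal dose of 5.6 µM per compound | Detection: Intracellular calcium via Fluo-8 no-wash fluorescent dye | Read-out: % inhibition of ATP-induced calcium mobilization | Benchmarks: Low control ATP plus DMSO, high control DMSO only | Replicates: Singlicate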
OX1R antag-2: blocks the human orexin 1 receptor | O43613 | OX1R-expressing cells, FRET antagonist read-out | inhibition, % at 6.6 µM | 330,000 compounds, 1.8% hits; in the data active = inhibition mostly above about 38%, no sharp cut-off; inactive = mostly below about 40%;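 also: 0% = agonist challenge alone and 100% = reference antagonist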
GPR7 antag: blocks human GPR7 receptor signaling; P48145; GPR7-expressing cells, fluorescence antagonist assay; inhibition, % at 4.4 µM; 290,000 compounds, 1.1% hits; AID 1861; in the data active = inhibition above about 16%, passing the limit was not always enough;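 also: cells stimulated with the agonist NPW; 0% = agonist with vehicle and 100% = vehicle without agonist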
Target sequence (P48145 whole entry, looked up): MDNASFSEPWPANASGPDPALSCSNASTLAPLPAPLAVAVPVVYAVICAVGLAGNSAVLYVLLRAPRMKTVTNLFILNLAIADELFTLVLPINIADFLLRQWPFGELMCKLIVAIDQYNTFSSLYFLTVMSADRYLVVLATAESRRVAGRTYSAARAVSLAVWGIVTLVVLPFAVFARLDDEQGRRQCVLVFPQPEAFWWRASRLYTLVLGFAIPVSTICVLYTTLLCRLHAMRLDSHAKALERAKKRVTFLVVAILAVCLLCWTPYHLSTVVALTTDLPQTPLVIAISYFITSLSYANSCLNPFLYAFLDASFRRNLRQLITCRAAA
TAAR1 agonist: human TAAR1 agonism | CHO RD-HGA16 TAAR1, Fluo-8 calcium fluorescence; vehicle wells 0%, saturating PEA agonist 100% | activation, % at 3 µM | 360,000 compounds, 0.99% hits;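 active = activation above the mean activation of all test compounds in the run plus 3 SD, cut at about 38% in these data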
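System: CHO-derived RD-HGA16 cells with stable Gα16 and human TAAR1. Times: 17-24 h plating, Fluo-8 75 min 37 °C, 30 min RT. Measured by: calcium-sensitive Fluo-8 signal, excitation 470-495, emission 515-575 nm. Read-out basis: % activation relative to PEA EC100 response. Control set: DMSO and PEA EC100. Repeats: no replicates (n 1).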
TAAR1 antagonist: antagonists of human TAAR1. CHO RD-HGA16 TAAR1, Fluo-8 calcium fluorescence, antagonist. inhibition, % at 3 µM. 360,000 compounds, 1.5% hits. AID 624466;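 active = inhibition above a per-plate cutoff, the mean inhibition of test compounds on that plate plus 3 SD, cut at about 49% in these data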;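 also: 0% = DMSO plus EC80 beta-PEA response and 100% = DMSO alone without agonist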
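Test system – hTAAR1-expressing CHO RD-HGA16 cells, Gα16-coupled · Reagent – β-PEA at EC80 concentration, post-compound challenge · Compound dosing – 3 µM, single point · Timing – 140 s kinetic read after compound, 140 s after agonist · Detection – Fluo-8 intracellular calcium dye fluorescence, real-time kinetic reads · Control set – DMSO and EC80 PEA controls · Repeats – n of 1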
TAAR1 ag conf: human TAAR1 agonism, confirmed | shares compounds with TAAR1 agonist | CHO RD-HGA16 TAAR1, Fluo-8 calcium fluorescence; scaled: DMSO 0%, maximal phenethylamine 100% | activation, % at 3 µM | 2,400 compounds, 82% hits;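 active = activation above a cutoff set at the run's mean compound activation plus 3 SD, cut at about 39% in these data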
Ga16 nonsel ag: counter-screen for TAAR1 agonists: nonselective agonists in parental cells. shares compounds with TAAR1 agonist. CHO-Ga16 parental, Fluo-8 calcium fluorescence; normalized to maximal ATP response, DMSO zero. activation, % at 3 µM. 2,400 compounds, 50% hits;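 active = activation above the run cutoff, the mean activation over all tested wells plus 3 SD, cut at about 12% in these data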;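 also: 0% = DMSO wells and 100% = maximal ATP response on the peak over basal ratio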
TAAR1 desens: counter-screen for human TAAR1 agonists: agonists that desensitize TAAR1 | shares compounds with TAAR1 agonist | 2,400 compounds, 46% hits | CHO RD-HGA16 hTAAR1, Fluo-8 calcium, beta-PEA response inhibition | inhibition, % at 3 µM | AID 651951;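 active = inhibition above the run cutoff, the mean inhibition of all test compounds plus 3 SD, cut at about 49% in these data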;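 also: beta-PEA stimulus applied at its EC80; loss of beta-PEA calcium signal after compound pretreatment read as receptor desensitization; 0% = DMSO with beta-PEA at EC80 and 100% = DMSO alone without agonist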
Ga16 nonsel ant: nonselective Ga16 antagonism, counter-screen. shares compounds with TAAR1 agonist. CHO-Ga16 ATP-induced calcium, Fluo-8 fluorescence. inhibition, % at 3 µM. 2,400 compounds, 39% hits;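 active = inhibition above the plate's mean compound inhibition plus 3 SD, computed per plate, cut at about 22% in these data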;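 also: 0% = EC80 ATP with DMSO and 100% = DMSO wells without ATP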
* = called active by the depositor. Most compounds without a hit are left out; they make up all but 4.6% or so of the library.

How did Cc1cc(=O)[nH]c(SCC(=O)N2CCCC(C)C2)n1 (centres undefined) do in these assays?
OX1R antag-1: -6.2; CHO parental Ca: 10.1; OX1R antag-2: 9.3; GPR7 antag: -7.6; TAAR1 agonist: 75.4*; TAAR1 antagonist: -10.1; TAAR1 ag conf: 38.7*; Ga16 nonsel ag: 0.9; TAAR1 desens: -8.1; Ga16 nonsel ant: 2.3

What do the screens show for `COc1ccc(NC(=O)Cn2nnc(-c3ccccc3F)n2)cc1Cl`?
OX1R antag-1: -9.5; CHO parental Ca: -2.0; OX1R antag-2: 13.0; GPR7 antag: -8.3; TAAR1 agonist: 56.6*; TAAR1 antagonist: 37.7; TAAR1 ag conf: 18.5; Ga16 nonsel ag: 1.6; TAAR1 desens: 9.3; Ga16 nonsel ant: 18.4

How did CC(=O)Nc1ccc(-c2cn3c(n2)SCC3)cc1 do in these assays?
OX1R antag-1: 0.1; CHO parental Ca: 0.0; OX1R antag-2: -4.0; GPR7 antag: -11.1; TAAR1 agonist: 6.3; TAAR1 antagonist: -14.2

How did COc1cc(N/N=C/c2ccccc2O)ncn1 do in these assays?
OX1R antag-1: -13.3; CHO parental Ca: 5.4; OX1R antag-2: 10.6; GPR7 antag: -4.2; TAAR1 agonist: 49.3*; TAAR1 antagonist: 5.0; TAAR1 ag conf: 57.1*; Ga16 nonsel ag: 8.6; TAAR1 desens: 53.1*; Ga16 nonsel ant: 11.4

How did CC(C)C(=O)Nc1ccc(C(=O)NNC(=S)NC(=O)c2cccs2)cc1 do in these assays?
OX1R antag-1: -6.5; CHO parental Ca: -7.8; OX1R antag-2: 13.9; GPR7 antag: -9.3; TAAR1 agonist: -1.0; TAAR1 antagonist: 6.2

How did Oc1ccc(C[C@H]2CNC(=S)N2CC2CCCN2C[C@H](Cc2ccc(O)cc2)N2C[C@H](Cc3ccc(O)cc3)N(CC3CCCCC3)C2=S)cc1 (some centres undefined) do in these assays?
TAAR1 agonist: 0.0; TAAR1 antagonist: 1.5

Results for O=C(Nc1ccccc1F)c1ccc(OCc2ccccc2)cc1 ?
OX1R antag-1: -4.1; CHO parental Ca: 9.7; OX1R antag-2: 7.6; GPR7 antag: -0.1; Ga16 nonsel ag: 1.2; Ga16 nonsel ant: 13.0

Results for O/N=C(\c1ccccn1)C1CC1c1ccccc1 (centres undefined) ?
OX1R antag-1: -12.7; CHO parental Ca: -3.9; OX1R antag-2: 17.5; GPR7 antag: -10.4; TAAR1 agonist: -1.6; TAAR1 antagonist: -1.2

What do the screens show for `O=C(CCN1CCC(c2ccccc2)C1)c1cccs1` (centres undefined)?
OX1R antag-1: -4.3; CHO parental Ca: -7.0; OX1R antag-2: 3.2; GPR7 antag: -2.1; TAAR1 agonist: 100.1*; TAAR1 antagonist: 91.9*; TAAR1 ag conf: 100.1*; Ga16 nonsel ag: 7.9; TAAR1 desens: 94.8*; Ga16 nonsel ant: 5.8

Results for Brc1ccc(C2C3=C(Nc4ncnn42)c2ccccc2OC3c2ccncc2)cc1 (centres undefined) ?
OX1R antag-1: -29.5; CHO parental Ca: -25.2; OX1R antag-2: 9.4; GPR7 antag: -8.1; TAAR1 agonist: 43.0*; TAAR1 antagonist: 19.4; TAAR1 ag conf: 11.9; Ga16 nonsel ag: 5.6; TAAR1 desens: 2.9; Ga16 nonsel ant: 13.0

Results for CCCCn1c(N)c(N(CC(C)C)C(=O)c2cccc(S(=O)(=O)N3CCN(C)CC3)c2)c(=O)[nH]c1=O ?
OX1R antag-1: -22.9; CHO parental Ca: -22.7; OX1R antag-2: 14.8; TAAR1 agonist: 0.5; TAAR1 antagonist: 6.0

What do the screens show for `O=C(Nc1ccccc1)c1nc[nH]c1C(=O)NCc1ccccc1`?
OX1R antag-1: -14.7; CHO parental Ca: 2.8; OX1R antag-2: 10.1; TAAR1 agonist: 3.8; TAAR1 antagonist: -24.1

How did Nc1nc(SCC(=O)Nc2ccc(OCc3ccccc3)cc2)n[nH]1 do in these assays?
OX1R antag-1: -2.6; CHO parental Ca: -4.1; OX1R antag-2: 0.0; GPR7 antag: -0.5; TAAR1 agonist: 6.0; TAAR1 antagonist: -1.6

Results for O=S1(=O)C[C@H](N2CCC(Cc3ccccc3)CC2)[C@@H](COCc2ccccc2)N1 ?
TAAR1 agonist: 4.4; TAAR1 antagonist: -12.7

What do the screens show for `O=C(/C=C/c1ccco1)N1CCCC(c2ccccc2)C1` (centres undefined)?
OX1R antag-1: -22.4; CHO parental Ca: -9.9; OX1R antag-2: 7.7; GPR7 antag: -2.9; TAAR1 agonist: 48.7*; TAAR1 antagonist: 18.1; TAAR1 ag conf: 33.4; Ga16 nonsel ag: -0.6; TAAR1 desens: 30.8; Ga16 nonsel ant: 7.3

What do the screens show for `Cc1ccc(C(=O)NNC(=S)NC(=O)c2ccco2)cc1`?
OX1R antag-1: 64.2*; CHO parental Ca: 65.8*; OX1R antag-2: 11.0; GPR7 antag: 4.8; TAAR1 agonist: 110.7*; TAAR1 antagonist: 33.6; TAAR1 ag conf: 100.7*; Ga16 nonsel ag: 81.8*; TAAR1 desens: 46.8; Ga16 nonsel ant: 46.7*

Results for O=S1(=O)N[C@H](Cc2ccccc2)COc2cc(N3CCOCC3)ccc21 ?
TAAR1 agonist: 1.0; TAAR1 antagonist: 5.3

What do the screens show for `C=CCNC(=O)c1cc2cc(Cl)ccc2nc1N`?
TAAR1 agonist: 0.6; TAAR1 antagonist: 8.0

How did COC(=O)[C@H](CC(C)C)NS(=O)(=O)c1ccccc1 do in these assays?
OX1R antag-1: -5.8; CHO parental Ca: -2.5; OX1R antag-2: 6.3; GPR7 antag: -1.4; TAAR1 agonist: 8.0; TAAR1 antagonist: 0.4

How did COc1ccc(CC(=O)O/N=C(\N)Cc2cccc3ccccc23)cc1OC do in these assays?
OX1R antag-1: 4.3; CHO parental Ca: -22.1; OX1R antag-2: 21.5; GPR7 antag: -1.4; TAAR1 agonist: 42.1*; TAAR1 antagonist: 25.3; TAAR1 ag conf: 64.8*; Ga16 nonsel ag: 2.4; TAAR1 desens: 45.0; Ga16 nonsel ant: 19.5

How did OC(CNCCc1ccc(C(F)(F)F)cc1)COc1cccc2ccccc12 (centres undefined) do in these assays?
OX1R antag-1: 1.8; CHO parental Ca: 25.1; OX1R antag-2: 8.1; GPR7 antag: -2.7; TAAR1 agonist: 59.6*; TAAR1 antagonist: 21.9; TAAR1 ag conf: 59.9*; Ga16 nonsel ag: 29.2*; TAAR1 desens: 64.3*; Ga16 nonsel ant: 43.8*
